According to ChEMBL document CHEMBL1143704, “Cyathusals A, B, and C, antioxidants from the fermented mushroom Cyathus stercoreus” (J Nat Prod, 2007):
pEC50: −log10 of the molar value.

What was measured:
[1] = tested on: Radical scavenging activity; assay: Antioxidant activity assessed as DPPH radical scavenging activity after 30 mins; assay type: functional
Summary of the method: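 10 µL DMSO sample dilutions (DMSO alone as control) added to 190 µL of 1.5 × 10^-4 M ethanolic DPPH radical. Incubated 30 min at 25 °C, then A517 read at steady state. % scavenged = (1 − Atest/Acontrol) × 100. EC50 is the concentration scavenging 50% of the DPPH radical.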

[2] = Antioxidant activity assessed as ABTS radical scavenging activity after 7 mins

SMILES	pEC50 [1]	pEC50 [2]
C/C=C/c1cc2c(c(=O)o1)-c1c(O)c(O)c(OC)c(C=O)c1C(OC)O2 (configuration not stated) [PULVINATAL]	4.54	5.08
C/C=C/c1cc2c(c(=O)o1)-c1c(O)c(O)c(OC)c(C=O)c1C(O)O2 (configuration not stated) [CYATHUSAL B]	4.34	4.96
C/C=C/c1cc2c(c(=O)o1)-c1c(O)c(O)c(OC)c(C=O)c1C(OC(C)C)O2 (configuration not stated) [CYATHUSAL C]	4.57	5.04
C/C=C/c1cc2c(c(=O)o1)-c1c(O)c(O)c(OC)c(C=O)c1CO2 [CYATHUSAL A]	4.38	5.10
Cc1c(C)c2c(c(C)c1O)CCC(C)(C(=O)O)O2 (configuration not stated) [TROLOX]	4.42	4.84
COc1ccc(O)c(C(C)(C)C)c1.COc1ccc(O)cc1C(C)(C)C [BUTYLATED HYDROXYANISOLE]	4.01	4.93
